From PMC6944740 (Alzheimer's & Dementia : Translational Research & Clinical …, 2019)

Tests used:
[1] = test system: SH-sy5y cells; assay: SH-sy5y cells in iron-rich medium: hydroxyl radical, iron and cell survival; assay type: cell-based, human; settings: 1.5 μM peptide; SEM and flow cytometry
[2] = Solubility of the oligomer; assay type: physicochemical; settings: dissolved in distilled water at 1 mg/mL
[3] = Isothermal titration calorimetry of FeCl3 with 5-YHEDA; settings: ITC, 200 μM 5-YHEDA, 1000 μM FeCl3, one-site binding model
[4] = test system: SN mice; assay type: in vivo, Kunming mouse; settings: 200 μL of 20 μM intracardiac weekly, versus untreated SN mice
[5] = test system: SN mice; assay: TUNEL assay of neuronal necrosis in brain; assay type: in vivo, Kunming mouse; settings: intracardiac weekly, versus untreated SN mice
Outline: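 Senescent 25-month-old Kunming mice were picked by water maze, TUNEL and blood assays and given 200 μL of 20 μM peptide intracardially each time. Frozen brain sections sat 1 h in Na-HEPES, then 10 mM H2O2 and […]. After PBS wash and 0.1% Triton X-100, TUNEL mix ran 1 h at 37°C in the dark; some sections were DAB-stained. Bright/brown spots were scored necrotic.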

[6] = 5-YHEDA immunohistochemical staining of brain slices after cardiac injection; assay type: in vivo, mouse; settings: mice, intracardiac injection
Outline: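 Fixed brain slices were blocked in 0.1% BSA/PBS (w/v) for 1 h, then given anti-peptide mouse serum at 4°C overnight. The serum was raised in normal mice injected weekly with peptide plus incomplete Freund adjuvant (s.c. or i.p.) for 2 months. After washing, slices took HRP goat anti-mouse IgG for 2 h, then DAB development.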

YHEDAYHEDAYHEDAYHEDAYHEDA [5-YHEDA]
survival of SH-sy5y cells in iron-rich medium [1]: many of the SH-sy5y cells cultured in iron-rich medium survived
solubility [2]: soluble
Gibbs energy lost after FeCl3 titration (ΔG) [3]: 8973 kcal/mol
iron and radical levels in the brain (Fig. 5I) [4]: nearly the same as those in the untreated SN mice
neuronal necrosis in the SN brain (TUNEL) [5]: did not prevent neuronal damage
entry into brain (anti-5-YHEDA immunohistochemical staining of brain slices) [6]: no staining was observed
